According to ChEMBL document CHEMBL1145447, “Synthetic studies of neoclerodane diterpenes from Salvia divinorum: preparation and opioid receptor activity of salvinicin analogues” (J Med Chem, 2007):
Calls of active or inactive are those of the source. The calls are words filed in the database; no cut-off is given here.

Experiments:
[1] = molecular target: T1, Delta-type opioid receptor (Homo sapiens, UniProt P41143); assay: Displacement of [125I]IOXY from human delta opioid receptor expressed in CHO cells; type: cell-based
Summary of the method: (§1)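 Membranes from CHO cells stably transfected with the respective human opioid receptor cDNA (hMOR-, hDOR-, hKOR-CHO). Radioligand [125I]IOXY (SA 2200 Ci/mmol) labels µ, δ and κ sites. Incubation in 50 mM Tris-HCl pH 7.4 with bacitracin, bestatin, leupeptin and chymostatin. Nonspecific binding is defined with 10 µM naloxone. Ki is the mean ± SD of at least two independent determinations.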

Mu-type opioid receptor [2] = molecular target: T2, Mu-type opioid receptor (Homo sapiens, UniProt P35372); assay: Displacement of [125I]IOXY from human mu opioid receptor expressed in CHO cells; type: cell-based
Summary of the method: as §1, with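 “hKOR-CHO).” for “hKOR-CHO). Radioligand [125I]IOXY (SA 2200 Ci/mmol) labels µ, δ and κ sites.”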

[3] = molecular target: T3, Kappa-type opioid receptor (Homo sapiens, UniProt P41145); assay: Activity at human kappa opioid receptor expressed in CHO cells by [35S]GTP-gamma-S binding assay relative to U69593; type: functional, cell-based
Summary of the method: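 [35S]GTP-γ-S binding in hKOR-CHO cells (stably transfected human receptor). Emax is the percent stimulation relative to the maximal stimulation by U69,593 run in parallel. EC50 and Emax are the mean ± SE of at least three independent experiments. Emax is compared with U69,593 by one-way ANOVA with Dunnett's test. Drug dilutions are made in buffer with 1 mg/mL BSA, from 10 mM DMSO/2-mercaptoethanol stocks.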

[4] = molecular target: Opioid receptors; mu & kappa (Homo sapiens) (UniProt P41145+P35372); assay: Selectivity for kappa opioid receptor over mu opioid receptor; type: protein assay
[5] = molecular target: T1, Delta-type opioid receptor; assay: Antagonist activity at human delta opioid receptor expressed in CHO cells by [35S]GTP-gamma-S binding assay; type: functional, cell-based
Summary of the method: (§2)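 Antagonism is measured in a [35S]GTP-γ-S binding assay in CHO cells stably transfected with human δ, κ or µ opioid receptor cDNA. Result is given as Ke, the mean ± SD of at least two independent determinations. Test compounds come from 10 mM stocks in 100% DMSO + 10 mM 2-mercaptoethanol, stored at -80 °C. They are diluted in buffer containing 1 mg/mL BSA.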

Mu-type opioid receptor [6] = molecular target: T2, Mu-type opioid receptor; assay: Antagonist activity at human mu opioid receptor expressed in CHO cells by [35S]GTP-gamma-S binding assay; type: functional, cell-based; summary of the method: as §2
[7] = molecular target: Opioid receptors; delta & kappa (Homo sapiens) (UniProt P41145+P41143); assay: Selectivity for kappa opioid receptor over delta opioid receptor; type: protein assay
[8] = molecular target: T3, Kappa-type opioid receptor; assay: Displacement of [125I]IOXY from human kappa opioid receptor expressed in CHO cells; type: cell-based
Summary of the method: as §1, with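 “hKOR-CHO).” for “hKOR-CHO). Radioligand [125I]IOXY (SA 2200 Ci/mmol) labels µ, δ and κ sites.”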

[9] = molecular target: T3, Kappa-type opioid receptor; assay: Antagonist activity at human kappa opioid receptor expressed in CHO cells by [35S]GTP-gamma-S binding assay; type: functional, cell-based; summary of the method: as §2

T3 sequence (P41145 whole entry): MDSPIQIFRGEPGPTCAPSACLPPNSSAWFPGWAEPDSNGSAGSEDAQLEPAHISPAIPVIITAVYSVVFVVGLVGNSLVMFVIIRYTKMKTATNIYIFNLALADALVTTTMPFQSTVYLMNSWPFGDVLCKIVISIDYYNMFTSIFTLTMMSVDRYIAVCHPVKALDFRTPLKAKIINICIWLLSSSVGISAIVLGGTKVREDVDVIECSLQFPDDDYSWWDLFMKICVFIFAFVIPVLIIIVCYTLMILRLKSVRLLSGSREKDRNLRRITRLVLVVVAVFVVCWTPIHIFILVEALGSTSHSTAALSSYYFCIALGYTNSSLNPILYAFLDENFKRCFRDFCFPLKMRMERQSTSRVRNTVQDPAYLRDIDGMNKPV
T1 sequence (P41143 whole entry): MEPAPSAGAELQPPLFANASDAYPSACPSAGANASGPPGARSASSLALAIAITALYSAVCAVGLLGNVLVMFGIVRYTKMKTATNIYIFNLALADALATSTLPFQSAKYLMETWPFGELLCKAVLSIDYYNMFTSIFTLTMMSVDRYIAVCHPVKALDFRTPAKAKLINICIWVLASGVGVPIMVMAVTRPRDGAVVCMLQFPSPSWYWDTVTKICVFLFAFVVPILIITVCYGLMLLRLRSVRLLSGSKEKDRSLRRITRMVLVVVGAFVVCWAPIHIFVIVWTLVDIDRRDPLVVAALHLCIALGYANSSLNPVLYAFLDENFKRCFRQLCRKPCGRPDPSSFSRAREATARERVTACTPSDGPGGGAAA
Sequence of Opioid receptors; delta & kappa (Homo sapiens) (P41143 whole entry, looked up): as the sequence (P41143 whole entry) above
Sequence of Opioid receptors; delta & kappa (Homo sapiens) (P41145 whole entry, looked up): as the sequence (P41145 whole entry) above
Sequence of Opioid receptors; mu & kappa (Homo sapiens) (P35372 whole entry, looked up): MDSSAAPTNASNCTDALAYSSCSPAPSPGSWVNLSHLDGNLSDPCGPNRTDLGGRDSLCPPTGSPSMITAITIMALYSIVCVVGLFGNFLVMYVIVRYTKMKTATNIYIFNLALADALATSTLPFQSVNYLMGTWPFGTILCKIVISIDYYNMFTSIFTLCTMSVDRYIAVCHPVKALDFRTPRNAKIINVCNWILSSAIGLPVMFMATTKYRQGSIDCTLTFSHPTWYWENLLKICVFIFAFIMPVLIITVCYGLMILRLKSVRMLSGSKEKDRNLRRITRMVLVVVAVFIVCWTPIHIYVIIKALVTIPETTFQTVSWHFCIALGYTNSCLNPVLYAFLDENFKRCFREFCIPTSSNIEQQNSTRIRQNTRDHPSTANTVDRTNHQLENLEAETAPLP
Sequence of Opioid receptors; mu & kappa (Homo sapiens) (P41145 whole entry, looked up): as the sequence (P41145 whole entry) above
T2 sequence (P35372 whole entry): as the sequence (P35372 whole entry, looked up) above

Compound	Ki [1] [µM]	Ki (Mu-type opioid receptor [2]) [µM]	Emax [3] [%]	Ratio Ki [4]	Ke [5] [µM]	Ki (Mu-type opioid receptor [6]) [µM]	Ratio Ki [7]	Ki [8] [µM]	Ke [9] [nM]	EC50 [9] [µM]	Activity [5]	Activity (Mu-type opioid receptor [6])	Ke (Mu-type opioid receptor [6]) [nM]	Activity [9]
COC(=O)[C@@H]1C[C@H](OC(C)=O)C(=O)[C@H]2[C@@]1(C)CC[C@H]1C(=O)O[C@H](c3ccoc3Br)C[C@]21C	7.62	1.45	104											
COC(=O)[C@@H]1C[C@H](OC(C)=O)C(=O)[C@@H]2[C@@]3(C)C[C@@H](c4nc(C)no4)OC(=O)[C@H]3CC[C@]21C	> 10	> 10		> 10	4.23	1.53	> 10	0.99	5680					
COC(=O)[C@@H]1C[C@H](OC(C)=O)C(=O)[C@H]2[C@@]1(C)CC[C@H]1C(=O)O[C@H](C3=C[C@@H](OC)O[C@H]3OC)C[C@]21C	> 10	3.74		21	1.28	2.93	> 55	0.18	2370					
COC(=O)[C@@H]1C[C@H](OC(C)=O)C(=O)[C@@H]2[C@@](C)(CCC3CCOC3)[C@H](C(=O)O)CC[C@]21C (some centres not stated)	> 10	> 10		> 10			> 10	0.91						
COC(=O)[C@@H]1C[C@H](OC(C)=O)C(=O)[C@H]2[C@@]1(C)CC[C@H]1C(=O)O[C@H]([C@@H]3C[C@@H](OC)O[C@@H]3OC)C[C@]21C	> 10	> 10	95	> 400	> 10	1.37	> 400	0.025		2.35				
COC(=O)[C@@H]1C[C@H](OC(C)=O)C(=O)[C@H]2[C@@]1(C)CC[C@H]1C(=O)OC([C@]3(O)[C@H](OC)O[C@H](OC)[C@H]3OC(C)=O)C[C@]21C (some centres not stated)	> 10	> 10						> 10						
COC(=O)[C@@H]1C[C@H](OC(C)=O)C(=O)[C@@H]2[C@@]3(C)C[C@@H]([C@]4(O)[C@@H](OC)O[C@@H](OC)[C@H]4O)CC(=O)[C@@H]3CC[C@]21C [SALVINICIN B]	> 10	> 10		1.4			1.4	7.02						
COC(=O)[C@@H]1C[C@H](OC(C)=O)C(=O)[C@H]2[C@@]1(C)CC[C@H]1C(=O)O[C@H](c3nc(C)no3)C[C@]21C	> 10	> 10		> 170		0.43	> 170	0.056	360		inactive			
COC(=O)[C@@H]1C[C@H](OC(C)=O)C(=O)[C@H]2[C@@]1(C)CC[C@H]1C(=O)OC([C@]3(O)[C@@H](OC)O[C@@H](OC)[C@H]3OC(C)=O)C[C@]21C (some centres not stated)	> 10	> 10						> 10						
COC(=O)[C@@H]1C[C@H](OC(C)=O)C(=O)[C@H]2[C@@]1(C)CC[C@H]1C(=O)OCC[C@]21C	> 10	> 10		> 3			> 3	3.4						
COC(=O)[C@@H]1C[C@H](OC(C)=O)C(=O)[C@H]2[C@@]1(C)CC[C@H]1C(=O)O[C@H](C3=NCCO3)C[C@]21C	> 10	> 10		> 30			> 30	0.3						
COC(=O)[C@@H]1C[C@H](OC(C)=O)C(=O)[C@H]2[C@@]1(C)CC[C@H]1C(=O)O[C@H]([C@@H]3CCOC3)C[C@]21C	> 10	9.79	81					0.0037		0.75	inactive	inactive		
COC(=O)[C@@H]1C[C@H](OC(C)=O)C(=O)[C@H]2[C@@]1(C)CC[C@H]1C(=O)O[C@H](C3CCOC3)C[C@]21C (some centres not stated)	> 10							0.014						
COC(=O)[C@@H]1C[C@H](OC(C)=O)C(=O)[C@H]2[C@@]1(C)CC[C@H]1C(=O)O[C@H](C3=CC(=O)OC3O)C[C@]21C (some centres not stated)					2.83				440				760	
COC(=O)[C@@H]1C[C@H](OC(C)=O)C(=O)[C@H]2[C@@]1(C)CC[C@H]1C(=O)O[C@H](C3=CC(OC)OC3OC)C[C@]21C (some centres not stated)	> 10	> 10		> 20			> 20	0.44						
COC(=O)[C@@H]1C[C@H](OC(C)=O)C(=O)[C@H]2[C@@]1(C)CC[C@H]1C(=O)O[C@H]([C@@H]3C[C@@H](OC)O[C@H]3OC)C[C@]21C	> 10	> 10		> 80			> 80	0.125			inactive	inactive		inactive
COC(=O)[C@@H]1C[C@H](OC(C)=O)C(=O)[C@H]2[C@@]1(C)CC[C@H]1C(=O)O[C@H](C3CC(OC)OC3OC)C[C@]21C (some centres not stated)	> 10	4.81		120			> 250	0.04						
COC(=O)[C@@H]1C[C@H](O)C(=O)[C@H]2[C@@]1(C)CC[C@H]1C(=O)O[C@H](c3ccoc3)C[C@]21C [SALVINORIN B]	> 10	> 10												
COC(=O)[C@@H]1C[C@H](OC(C)=O)C(=O)[C@H]2[C@@]1(C)CC[C@H]1C(=O)O[C@H](C3=C[C@@H](OC)O[C@@H]3OC)C[C@]21C	> 10	3.19		8	3.28	2.32	> 23	0.42	9700					
COC(=O)[C@@H]1C[C@H](OC(C)=O)C(=O)[C@H]2[C@@]1(C)CC[C@H]1C(=O)O[C@H]([C@]3(O)[C@H](OC)O[C@H](OC)[C@H]3O)C[C@]21C [SALVINICIN A]	> 10	> 10		> 26			> 26	0.39						
